Series [1] has as its system NMDAR currents in hippocampal CA1 pyramidal cells. It is filed as cell-based.
For another series, the target named is T1, M1 mAChR (M1/CHO cells) (Rattus norvegicus, UniProt P08482).
T1 sequence (P08482 1-460): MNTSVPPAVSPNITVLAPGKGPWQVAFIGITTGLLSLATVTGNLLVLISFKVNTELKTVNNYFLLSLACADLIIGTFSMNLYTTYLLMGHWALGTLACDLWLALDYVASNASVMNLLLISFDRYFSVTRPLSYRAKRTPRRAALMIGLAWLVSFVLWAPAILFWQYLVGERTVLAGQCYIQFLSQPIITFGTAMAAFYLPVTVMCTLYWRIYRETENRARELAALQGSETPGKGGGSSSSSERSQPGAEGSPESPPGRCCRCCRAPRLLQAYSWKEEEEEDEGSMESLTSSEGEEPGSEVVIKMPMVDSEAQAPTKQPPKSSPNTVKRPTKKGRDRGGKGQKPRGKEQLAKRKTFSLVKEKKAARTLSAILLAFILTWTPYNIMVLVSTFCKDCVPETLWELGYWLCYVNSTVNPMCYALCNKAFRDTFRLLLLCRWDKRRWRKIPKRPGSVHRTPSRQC
The series can be described thus: functional cell-based calcium-mobilization assay, M1/CHO cell line. The settings on record: read-out: M1 IC50. In short, it runs like this: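 Real-time calcium mobilisation in CHO cells expressing M1, with a Z' averaging 0.7. Primary hits from a single-pass library screen were retested in duplicate and counter-screened on mGluR4/CHO cells. IC50 values came from 10-point concentration-response curves run in triplicate, tested in parallel on M4/CHO cells.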

The subject of a further series is M2-M5 mAChR. Description: functional mAChR selectivity, M2-M5 reported together. The format is cell-based, rat.
In a further series the target is T2, M1 mAChR (Homo sapiens, UniProt P11229).
T2 sequence (P11229 1-460): T1 sequence (P08482 1-460) with V5A, S254T, S309P, K320R, G337A, V413I
Description: phosphoinositide. It is filed as cell-based. The settings on record: PI hydrolysis, ACh concentration-response curve. In short, it runs like this: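 Phosphoinositide hydrolysis was driven by an ACh concentration-response curve, run with and without several test compound concentrations. Rightward shifts of the ACh curve were fitted by Schild analysis to give a Kd and a slope.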

Another series addresses T3, Y381A mutant M1 mAChR (Homo sapiens, UniProt P11229, Y381A).
T3 sequence (P11229 1-460 Y381A): T1 sequence (P08482 1-460) with V5A, S254T, S309P, K320R, G337A, Y381A, V413I
The series can be described thus: mutagenesis experiment, Y381A mutant M1. The format is cell-based. The settings on record: wherein ACh loses affinity.

Series [2] relates to pilocarpine-induced seizures. Description: pilocarpine-induced seizures in vivo. On the set-up: species or system mice. The settings on record: pilocarpine 280 mg/kg.
The nature of another series: plasma:brain study. It is filed as in vivo, Sprauge Dawley rat. The note with it: male rats, 10 mg/kg i.p.
The next series concerns M1 receptor versus M2-M5. The settings on record: reported for known antagonists, no reference given; cited from earlier work.

Changes are numbered by the printed parent chain. Where only a bound is given, the exact number is not on record here.

A word on the IC50: it is the concentration needed to halve the response being measured.

For `O=C(CCNS(=O)(=O)c1cccc2nsnc12)N1CCN(c2ccncc2)CC1` [VU0255035], in series [1] (10 μM CCh, 5 μM compound), the “block of CCh-potentiated NMDA-evoked current” value is given as “completely blocked”. The “effect of compound alone on NMDA-evoked current” value in series [1] (compound alone, no CCh) was “no effect”. The IC50 at M1 mAChR (M1/CHO cells) was 130 nM; in the series on M2-M5 mAChR (read-out: M2-M5 IC50, functional, one bound for all of M2-M5) it was more than 10000 nM. Further, the “functional selectivity for M1 versus M2-M5” value in the series with M2-M5 mAChR (functional) was more than 75 fold. Further, the “inhibition of M2-M5” value with M2-M5 mAChR (up to 150 μM in some experiments, concentrations solubility limited) is on record as “little inhibition”. The molecule further gave a Schild slope on M1 mAChR of 0.90 ± 0.08. Also, the “antagonism of M1 mAChR responses in Y381A mutant” value on Y381A mutant M1 mAChR is “right shifted”. In addition, in series [2] (compound 10 mg/kg i.p.), the seizure count entry is recorded as “statistically significant effect reducing seizure count”. Moreover, the animals that died in series [2] (compound 10 mg/kg i.p. after 40 minutes, 2/8 at 24 hours) is 25%. Also, in the series “plasma:brain study”, the BrainAUC/PlasmaAUC was found to be 0.48.

B1: MT7 (protein, UniProt Q8QGR0 22-86, looked up)
Muscarinic toxin 7: LTCVKSNSIWFPTSEDCPDGQNLCFKRWQYISPRMYDFTRGCAATCPKAEYRDVINCCGTDKCNK
Turning to B1, the “M1 selectivity versus M2-M5” value in the series with M1 receptor versus M2-M5 is > 1,000 fold.

The record behind these values is PMC4765323 (Current topics in medicinal chemistry, 2009).
